Screening data deposited in PubChem BioAssay by several laboratories.
Only some compounds are listed: those with a hit (about 9.8% of all), similar ones and a draw of the others.
Rad51 HR inh: Rad51 (human) homologous recombination inhibition. hRad51 DNA strand exchange, fluorescence dequenching. inhibition, % at 10 µM. hit rate 0.085% among 200,000. AID 1385;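 active = inhibition above 40% at the single screening dose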;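 also: 0% = DMSO control wells and 100% = blanks with heterologous ssDNA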
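Test system: preformed human Rad51 ssDNA filaments; also added: Donor/quencher-labelled 47-bp dsDNA substrate; doses: 10 µM final, single point; times: 37 °C 15-min filament assembly, 30-min compound preincubation, 15-min exchange; detection: FRET fluorescence dequenching, excitation 485 nm, emission 520 nm; read-out basis: Fluorescence-based percent inhibition, control- and blank-normalised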
PMI activator: phosphomannose isomerase (human) activation; P34949; purified human PMI, coupled resazurin fluorescence, 20 min; active compounds read high; 1 = vehicle control, 0 substrate-free wells; AID 1214; hit rate 0.005% among 190,000; activation factor at 20 µM;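 active = activation factor of 2 or more at 20 µM, relative to plate controls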
Target sequence (P34949 whole entry, looked up): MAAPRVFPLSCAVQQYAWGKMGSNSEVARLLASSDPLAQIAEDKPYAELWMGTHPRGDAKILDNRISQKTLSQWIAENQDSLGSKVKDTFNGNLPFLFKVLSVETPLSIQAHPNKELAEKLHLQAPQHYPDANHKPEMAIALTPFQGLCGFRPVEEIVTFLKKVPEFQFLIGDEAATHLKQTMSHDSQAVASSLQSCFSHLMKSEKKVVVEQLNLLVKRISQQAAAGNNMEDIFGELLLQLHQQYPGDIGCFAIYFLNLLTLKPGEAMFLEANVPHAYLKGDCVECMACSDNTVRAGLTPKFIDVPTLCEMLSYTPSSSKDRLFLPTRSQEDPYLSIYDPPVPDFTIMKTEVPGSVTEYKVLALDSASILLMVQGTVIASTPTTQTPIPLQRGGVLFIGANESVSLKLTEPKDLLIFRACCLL
PMI act hi M6P: increases human PMI activity with near-saturating mannose 6-phosphate; coupled PMI enzyme assay, resazurin fluorescence, 20 min; active compounds read high; 1 = untreated enzyme, 0 = substrate-free blank; activation factor at 20 µM; hit rate 0.34% among 190,000; AID 1216;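 active = activation factor of 2 or more at 20 µM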
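Test system: Human PMI in coupled enzyme assay | Input: 15 ng/mL PMI | Medium: HEPES-buffered pH 7.4 with magnesium and detergent | Compound: One concentration, 20 µM, in 1% DMSO | Incubation: Enzyme reaction with compound 20 min at room temperature | Detection: Diaphorase-driven resazurin-to-resorufin fluorescence, excitation 544, emission 590 nm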
WT yeast gro inh: growth inhibition of WT yeast, mitochondrial fusion screen; mitochondrial fusion phenotypic screen, WT strain; inhibition, % at 10 µM; hit rate 2.1% among 190,000; in the data active = inhibition above about 58%; tested in S. cerevisiae
Lmaj promast: inhibitors of Leishmania major promastigote growth | inhibition, % at 10 µM | Leishmania major promastigotes, resazurin fluorescence viability | hit rate 9% among 200,000; in the data active = inhibition above about 50%;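 also: promastigotes grown with compound for 44 hours at 28 °C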
Calpain2 inh: calpain II (pig) inhibition; purified calpain II, fluorogenic peptide substrate, 30 min; inhibition, % at 16 µM; hit rate 0.37% among 220,000;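 active = inhibition above about 50%, limit read from the data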
* marks the source's active call; other numbers are inactive results; i = inactive; x = no result shown.

SMILES | Rad51 HR inh | PMI activator | PMI act hi M6P | WT yeast gro inh | Lmaj promast | Calpain2 inh
CCn1nc2cc(C(=O)NCC34CC5CC(CC(C5)C3)C4)ccc2c1OC | -11 | 1.2 | 1.3 | -24 | 51* | i
Cc1ccc(C2=NN(C(=S)Nc3ccccc3)C(c3ccco3)C2)cc1 (centres undefined) | 1 | 0.9 | 0.8 | 17 | 56* | 4
Cc1ccc(C)c(S(=O)(=O)Nc2ccc(C(=O)NCCc3ccccn3)cc2)c1 | 0 | 1 | 1 | -18 | -5 | -4
COCCn1c(SCC(=O)Nc2ccccc2C)nc2c(oc3ccccc32)c1=O | 6 | 0.9 | 1 | -5 | 0 | 8
COc1cc(Br)cc(C2C3=C(CCCC3=O)N(c3ccc(F)cc3)C3=C2C(=O)CCC3)c1O | -13 | 0.9 | 0.7 | 47 | 58* | -108
CCCCCC(=O)Nc1nc(C)c(-c2csc(Nc3cc(Cl)ccc3C)n2)s1 | -1 | 0.8 | 0.9 | -9 | 48 | -54
CC1CCC(C(C)C)C(OCC(O)CN2CCCC(C)C2)C1 (centres undefined) | 7 | 1 | 0.9 | 19 | 92* | 4
COc1ccc(CCNC(=O)c2cc(C(=O)c3cc(Cl)ccc3O)cn(CCc3ccc(OC)cc3)c2=O)cc1 | -1 | 0.9 | 0.9 | 21 | 99* | -24
COc1cccc2[nH]c3c(Cl)ncnc3c12 | -8 | 0.9 | 1 | -6 | 34 | -457
COc1ccc(Cl)cc1Nc1nc(-c2sc(NC(=O)c3ccccc3)nc2C)cs1 | -5 | 1.1 | 1 | 26 | 41 | -210
CCOc1ccc(C(C(=O)NC2CCCC2)N(CCCO)C(=O)c2ccc(-c3ccccc3)[nH]2)cc1 (centres undefined) | 0 | 0.9 | 0.8 | 8 | 5 | -20
O=c1c2ccccc2nc(SCCN2CCOCC2)n1CCc1ccccc1 | -2 | 1 | 0.9 | 23 | 4 | -19
COc1cc(/C=N/NC(=O)CC23CC4CC(CC(C4)C2)C3)cc(Br)c1OCC(=O)N(C)C | -3 | 1 | 1.1 | -13 | 93* | -40
C[C@H](NC(=O)OC(C)(C)C)C(=O)N/N=C/c1ccc2nccnc2c1 | 0 | x | x | x | x | 3
O=C(Nc1ccc(O)c(-c2nc3ccccc3s2)c1)c1cccs1 | 0 | 1.1 | 1 | -3 | 62* | -29
COC(=O)c1ccc(NC(=O)COc2ccc(C3C(C#N)=C(N)Oc4c3ccc3ccccc43)cc2OC)cc1 (centres undefined) | 0 | 0.9 | 0.8 | -10 | 95* | -119
Cc1nc(NC(=O)c2ccco2)sc1-c1csc(Nc2ccc(Cl)cc2)n1 | -7 | 0.7 | 0.7 | 51 | 41 | -280
Cc1ccc2[nH]c3c(c2c1)CCC3=O | -13 | 0.9 | 0.8 | -13 | -2 | i
O=C(/C=C1\C(=O)Nc2ccccc21)/C=C1\C(=O)Nc2ccccc21 | -10 | x | x | x | x | 17
CCOC(=O)C1=C(C)C2C3C(=O)N(c4ccc(C)cc4C)C(=O)C3C1(C)C1C(=O)N(c3ccc(C)cc3C)C(=O)C21 (centres undefined) | 7 | 1 | 0.9 | -1 | 74* | 4
O=C(CSc1nc(C2CC2)nc2ccccc12)Nc1ccccc1N1CCOCC1 | -116 | 0.9 | 1 | 3 | 23 | 8
COc1ccc(-c2nncnn2)cc1 | 4 | 1 | 0.7 | 25 | 97* | -12
CC(C)=CCN1CCN(Cc2nc(-c3ccccc3)cs2)CC1CCO (centres undefined) | 26 | 0.9 | 1 | 5 | 70* | 9
C=CCc1cc(Cl)ccc1OCCNCCCOC | x | 0.9 | 0.9 | -1 | 100* | -2
Cc1ccccc1-c1nc(CN2CCC(C(=O)NCCCN3CCCC3)CC2)c(C)o1 | 1 | 0.9 | 0.9 | 4 | 3 | -19
SMILES | Rad51 HR inh | PMI activator | PMI act hi M6P | WT yeast gro inh | Lmaj promast | Calpain2 inh
Cc1cccc(N=N/C(=C\O)C(=O)c2cccs2)c1 | -9 | 0.8 | 0.9 | 31 | 76* | -30
CN(Cc1cccs1)C(=O)Cn1cnc2ccccc2c1=O | 27 | 1 | 1 | -8 | -4 | -6
COc1ccc(-c2nnc(SCc3cc(C)cc(C)c3)o2)cc1 | x | 0.9 | 0.9 | 64* | 2 | 18
CC(C)CCn1c(=O)c2ccccc2n2c(CN3CCCC3)nnc12 | 0 | 1 | 0.9 | 2 | 4 | 1
Cc1ccccc1N(CC(=O)N1CCOCC1)S(C)(=O)=O | x | x | x | 10 | -6 | -12
CCCCN(Cc1ccccc1)C(=O)CCN1C(=O)C2C3C=CC(C3)C2C1=O (centres undefined) | 0 | 1 | 1 | 10 | 13 | 10
COc1cc(C(=O)N/N=C(\c2ccccc2)c2ccccn2)cc(OC)c1OC | 3 | 1.1 | 1.2 | 3 | 99* | 6
COc1ccccc1NC(=S)N(CCCN(C)C)Cc1cc2cc3c(cc2[nH]c1=O)OCO3 | -30 | 0.9 | 0.9 | -11 | -6 | -92
O=C(O)c1ccccc1N/N=C/c1c(Sc2nnnn2-c2ccccc2)nc2ccccn2c1=O | i | x | x | x | x | 6
CC(NC(=S)Nc1ccccc1Cl)C(c1cccs1)N1CCCC1 (centres undefined) | -10 | 0.9 | 0.9 | 24 | 84* | 26
Cc1ccc(NC(=O)C2CCN(c3cnccn3)CC2)cc1C | -2 | 1.1 | 1.2 | -23 | 89* | -54
COc1cc(C(=O)N(c2ccc(C)c(C)c2)C2C=CS(=O)(=O)C2)cc(OC)c1OC (centres undefined) | 13 | 1 | 1 | -2 | -3 | 7
CCOc1ccc(C(=O)NC(=S)Nc2ccccc2N2CCCCC2)cc1[N+](=O)[O-] | -2 | 0.8 | 0.9 | -8 | 95* | 16
CCN(c1ccccc1)S(=O)(=O)c1ccc(OC)c(NC(=O)CNCC(C)O)c1 (centres undefined) | 6 | 0.9 | 1.1 | 5 | 64* | 0
CCOC(=O)c1sc(SC)c2c1CCCC2=O | -5 | x | x | x | x | 8
CC/C(O)=C1\C(=O)CCCC1=NCCc1c(C)[nH]c2ccc(C)cc12 | -5 | x | x | x | x | 31
CC(=O)Nc1ccc(N2C(=O)c3ccc(C(=O)Nc4nnc(SCc5ccc(F)cc5)s4)cc3C2=O)cc1 | x | 1.1 | 1.1 | 10 | 10 | -58
COc1ccc(CNC(=O)c2cccc(NC(=O)c3ccccc3)c2)cc1 | 8 | x | x | 5 | 18 | 12
CN(C(=O)Cc1c[nH]c2ccccc12)C(C(=O)Nc1ccc2c(c1)OCO2)c1ccccc1 (centres undefined) | -1 | 0.9 | 0.9 | 2 | 61* | 8
C=CCN(CC=C)CCCOc1ccccc1C(=O)OC | -4 | 0.9 | 0.9 | -2 | 33 | -4
CC(=O)c1ccc(N2CCC(c3cc(-c4ccc(Cl)cc4Cl)n[nH]3)CC2)c([N+](=O)[O-])c1 | -3 | 0.5 | 0.9 | 2 | 16 | -19
COc1ccc(NC(=O)NCCCN2CCC(Cc3ccccc3)CC2)cc1 | 13 | x | x | x | x | 4
CCOc1ccccc1Nc1nnc(C)c(=O)[nH]1 | -11 | 1 | 1 | 3 | 3 | -5
